Values after ≈ are worked out from the molar mass of the structure shown.
Legend:
Format in all cases: functional
[1] = system: Mycobacterium tuberculosis; assay: Antitubercular activity against isoniazid-resistant Mycobacterium tuberculosis ATCC 35822 after 5 days by resazurin-based microplate assay; details: ATCC 35822, 120 h
How it was run: (§1)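 Mid-log cultures grown in 7H9 with glycerol, Tween-80 and ADC. Compounds in DMSO were tested two-fold from […] against ~10^5 CFU/mL, 37°C for 5 d. Resazurin was then added for a further 2 d, and fluorescence read at ex 530/em 590 with visual confirmation. MIC was the lowest concentration inhibiting 90% of growth. Final DMSO 0.625%; two-fold variation taken as assay error.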

[2] = system: Mycobacterium tuberculosis; assay: Antitubercular activity against kanamycin-resistant Mycobacterium tuberculosis ATCC 35827 after 5 days by resazurin-based microplate assay; details: ATCC 35827, 120 h; how it was run: as §1
[3] = system: Mycobacterium tuberculosis; assay: Antitubercular activity against streptomycin-resistant Mycobacterium tuberculosis ATCC 35820 after 5 days by resazurin-based microplate assay; details: ATCC 35820, 120 h; how it was run: as §1
[4] = system: Mycobacterium tuberculosis; assay: Antitubercular activity against ethionamide-resistant Mycobacterium tuberculosis ATCC 35830 after 5 days by resazurin-based microplate assay; details: ATCC 35830, 120 h; how it was run: as §1
[5] = system: Mycobacterium tuberculosis; assay: Antitubercular activity against ethambutol-resistant Mycobacterium tuberculosis ATCC 35837 after 5 days by resazurin-based microplate assay; details: ATCC 35837, 120 h; how it was run: as §1

## CCNc1n[n+]([O-])c2ccccc2[n+]1[O-]
[1]
  MIC90: 1.2 µg/mL (≈ 5.82 µM)
[2]
  MIC90: 1.2 µg/mL (≈ 5.82 µM)
[3]
  MIC90: 1.2 µg/mL (≈ 5.82 µM)
[4]
  MIC90: 1.2 µg/mL (≈ 5.82 µM)
[5]
  MIC90: 1.2 µg/mL (≈ 5.82 µM)

## CC(C)(C)Nc1n[n+]([O-])c2ccccc2[n+]1[O-]
[1]
  MIC90: 2.5 µg/mL (≈ 10.7 µM)
[2]
  MIC90: 2.5 µg/mL (≈ 10.7 µM)
[3]
  MIC90: 1.2 µg/mL (≈ 5.12 µM)
[4]
  MIC90: 1.2 µg/mL (≈ 5.12 µM)
[5]
  MIC90: 2.5 µg/mL (≈ 10.7 µM)

## CCNc1n[n+]([O-])c2cccc(C)c2[n+]1[O-]
[1]
  MIC90: 0.62 µg/mL (≈ 2.82 µM)
[2]
  MIC90: 0.62 µg/mL (≈ 2.82 µM)
[3]
  MIC90: 0.16 µg/mL (≈ 0.727 µM)
[4]
  MIC90: 0.31 µg/mL (≈ 1.41 µM)
[5]
  MIC90: 0.62 µg/mL (≈ 2.82 µM)

## CCNc1n[n+]([O-])c2cc3c(cc2[n+]1[O-])CCC3
[1]
  MIC90: 1.2 µg/mL (≈ 4.87 µM)
[2]
  MIC90: 1.2 µg/mL (≈ 4.87 µM)
[3]
  MIC90: 0.63 µg/mL (≈ 2.56 µM)
[4]
  MIC90: 1.2 µg/mL (≈ 4.87 µM)
[5]
  MIC90: 1.2 µg/mL (≈ 4.87 µM)

## [O-][n+]1nc(NC2CCC2)[n+]([O-])c2cc3c(cc21)CCC3
[1]
  MIC90: 1.2 µg/mL (≈ 4.41 µM)
[2]
  MIC90: 1.2 µg/mL (≈ 4.41 µM)
[3]
  MIC90: 0.31 µg/mL (≈ 1.14 µM)
[4]
  MIC90: 0.62 µg/mL (≈ 2.28 µM)
[5]
  MIC90: 0.62 µg/mL (≈ 2.28 µM)

## CCNc1n[n+]([O-])c2cc(C)c(OC)cc2[n+]1[O-]
[1]
  MIC90: 1.2 µg/mL (≈ 4.8 µM)
[2]
  MIC90: 1.2 µg/mL (≈ 4.8 µM)
[3]
  MIC90: 1.2 µg/mL (≈ 4.8 µM)
[4]
  MIC90: 1.2 µg/mL (≈ 4.8 µM)
[5]
  MIC90: 1.2 µg/mL (≈ 4.8 µM)

## [O-][n+]1nc(N2CCCC2)[n+]([O-])c2ccccc21
[1]
  MIC90: 0.31 µg/mL (≈ 1.33 µM)
[2]
  MIC90: 0.31 µg/mL (≈ 1.33 µM)
[3]
  MIC90: 0.02 µg/mL (≈ 0.0861 µM)
[4]
  MIC90: 0.31 µg/mL (≈ 1.33 µM)
[5]
  MIC90: 0.31 µg/mL (≈ 1.33 µM)

## [O-][n+]1nc(N2CCCC2)[n+]([O-])c2cc3c(cc21)CCC3
[1]
  MIC90: 0.31 µg/mL (≈ 1.14 µM)
[2]
  MIC90: 0.63 µg/mL (≈ 2.31 µM)
[3]
  MIC90: 0.16 µg/mL (≈ 0.588 µM)
[4]
  MIC90: 0.62 µg/mL (≈ 2.28 µM)
[5]
  MIC90: 0.62 µg/mL (≈ 2.28 µM)

## [O-][n+]1nc(N2CCCCC2)[n+]([O-])c2cc3c(cc21)CCC3
[1]
  MIC90: 0.15 µg/mL (≈ 0.524 µM)
[2]
  MIC90: 0.31 µg/mL (≈ 1.08 µM)
[3]
  MIC90: 0.15 µg/mL (≈ 0.524 µM)
[4]
  MIC90: 0.31 µg/mL (≈ 1.08 µM)
[5]
  MIC90: 0.31 µg/mL (≈ 1.08 µM)

## CN(C)c1n[n+]([O-])c2cc3c(cc2[n+]1[O-])CCC3
[1]
  MIC90: < 0.07 µg/mL
[2]
  MIC90: 0.31 µg/mL (≈ 1.26 µM)
[3]
  MIC90: < 0.07 µg/mL
[4]
  MIC90: 0.15 µg/mL (≈ 0.609 µM)
[5]
  MIC90: 0.31 µg/mL (≈ 1.26 µM)

## CN(Cc1ccccc1)c1n[n+]([O-])c2cc3c(cc2[n+]1[O-])CCC3
[1]
  MIC90: < 0.07 µg/mL
[2]
  MIC90: 0.15 µg/mL (≈ 0.465 µM)
[3]
  MIC90: < 0.07 µg/mL
[4]
  MIC90: 0.07 µg/mL (≈ 0.217 µM)
[5]
  MIC90: 0.15 µg/mL (≈ 0.465 µM)

## CN(CCc1ccccc1)c1n[n+]([O-])c2cc3c(cc2[n+]1[O-])CCC3
[1]
  MIC90: 0.07 µg/mL (≈ 0.208 µM)
[2]
  MIC90: 0.15 µg/mL (≈ 0.446 µM)
[3]
  MIC90: < 0.07 µg/mL
[4]
  MIC90: 0.15 µg/mL (≈ 0.446 µM)
[5]
  MIC90: 0.31 µg/mL (≈ 0.922 µM)

## CC1CCCCN1c1n[n+]([O-])c2cc3c(cc2[n+]1[O-])CCC3 (stereo not given)
[1]
  MIC90: 0.31 µg/mL (≈ 1.03 µM)
[2]
  MIC90: 0.62 µg/mL (≈ 2.06 µM)
[3]
  MIC90: 0.31 µg/mL (≈ 1.03 µM)
[4]
  MIC90: 0.31 µg/mL (≈ 1.03 µM)
[5]
  MIC90: 0.62 µg/mL (≈ 2.06 µM)

Reference: ChEMBL document CHEMBL2150981, “Discovery and optimization of benzotriazine di-N-oxides targeting replicating and nonreplicating Mycobacterium tuberculosis” (J Med Chem, 2012)
